Reference: PMC2156157 (The Journal of Cell Biology, 1999)
Values belong to the substance of their own block, whether it stands above or below them. Ends that are not written are not given here. * marks the point of attachment. Biotin = O=C1N[C@H]2[C@H](CS[C@H]2CCCCC(=O)*)N1

Key:
c-Yes = type: cell-based, human; settings: 16HBE14o− on transwell filters, mouse anti–c-Yes (1:100), XZ confocal
How it was run: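 16HBE14o− clones stably expressing GFP-YAP65 chimeras were selected with G418 and screened by fluorescence and anti-GFP blot. Cells were grown to confluence on transwell filters and fixed in 4% paraformaldehyde. After blocking (milk/BSA/0.1% Triton X-100, 3 h), they were stained with mouse anti-c-Yes (1:100) and fluorescent secondary antiserum, then scanned in XZ by confocal microscopy. At least two independent clones per line were analysed.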

GST [1] = assay: GST control pull-down from 16HBE14o− lysate, Western blot; type: binding; settings: 10 μg GST
How it was run: (§1)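 Human bronchial epithelial 16HBE14o− cells lysed in RIPA with 250 µM orthovanadate and protease inhibitors, then cleared at 40,000 g. GST or GST fusion protein (10 µg) on glutathione agarose was incubated with lysate (100 µg or ~200 µg) in binding buffer + 0.1% Triton X-100 for 3 h at 4°C. Washes: TEE/1 M NaCl/1% Triton, then binding buffer. Bound protein detected by 10% SDS-PAGE and immunoblot; ≥3 repeats.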

GST-EBP50 [2] = assay: GST-EBP50 pull-down from 16HBE14o− lysate, Western blot; type: binding, human; settings: 10 μg GST-EBP50, 16HBE14o− lysate
How it was run: as §1

[3] = system: apical membrane of airway epithelial cells; type: cell-based, human; settings: 16HBE14o− cells on transwell filters 7–10 d after confluence, confocal
How it was run: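 Samples were 16HBE14o− filters (7–10 d post-confluence) or primary nasal cultures (air-liquid interface, 40–50 d). Fixation was 4% paraformaldehyde, 5–20 min, room temperature. Blocking used milk/BSA/Triton (16HBE14o−) or 10–20% goat serum (primary). Primary antisera ran 4–12 h: ezrin 1:300, ZO-1 1:200, EBP50 1:500 or 1:200, YAP65 1:300 or 1:200. Primary cultures also got 70 nM FITC-phalloidin. Texas red/FITC secondaries, XZ confocal imaging.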

GST-EBP50 [4] = assay: GST-EBP50 affinity resin binding of radiolabeled proteins; parameters: species or system human; settings: in vitro, conclusion from competition and resin binding
How it was run: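 GST-EBP50 (10 µg) on glutathione agarose was preincubated for 2 h with or without biotinylated C-terminal peptides. Peptides were given at 400 nM, or at increasing concentrations of YAP65 wild-type peptide. Incubation lasted 3 h at 4°C, followed by high-salt (1 M NaCl) and detergent washes. Bound and unbound fractions read by SDS-PAGE and phosphorimaging.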

GST-PDZ1 (PDZ1 of EBP50) = assay: GST-PDZ1 affinity resin binding of radiolabeled protein; parameters: species or system human; settings: 10 μg; radiolabeled full-length YAP65; 1 M NaCl washes
How it was run: (§2)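 GST or GST-EBP50, PDZ1 or PDZ2 fusion (10 µg) was immobilised on glutathione agarose. Binding ran in binding buffer + 0.1% Triton X-100 for 3 h at 4°C. Resin washed three times in TEE/1 M NaCl/1% Triton, then three times in binding buffer/1% Triton. Eluate acetone-precipitated; SDS-PAGE and phosphorimaging; ≥3 repeats.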

GST-PDZ2 (PDZ2 of EBP50) = assay: GST-PDZ2 affinity resin binding of radiolabeled protein; parameters: species or system human
How it was run: as §2

GST [5] = assay: GST control resin binding of radiolabeled protein; settings: 10 μg; radiolabeled full-length YAP65; 1 M NaCl washes
How it was run: as §2

[6] = system: SH3 domain of c-Src and c-Yes; settings: biochemical assays; ref Sudol 1994; cited from earlier work
GST-EBP50 [7] = assay: blot overlay, GST-EBP50; type: binding, human; settings: blot overlay assays (not shown)
GST-PDZ1 = GST-PDZ1 pull-down from 16HBE14o− lysate, Western blot; type: binding, human; settings: 10 μg GST-PDZ1, ∼200 μg 16HBE14o− lysate
How it was run: (§3)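 GST fusion protein (10 μg) immobilized on glutathione agarose and incubated 3 h at 4°C with ~200 μg 16HBE14o− lysate. Lysate made in RIPA with 250 μM orthovanadate and protease inhibitors, cleared at 40,000 g, and diluted in binding buffer + 0.1% Triton X-100. Beads washed in TEE/1 M NaCl/1% Triton, then in binding buffer/1% Triton. Eluates run on SDS-PAGE and Western blotted; each assay run at least three times.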

GST-PDZ2 = GST-PDZ2 pull-down from 16HBE14o− lysate, Western blot; type: binding, human; settings: 10 μg GST-PDZ2, ∼200 μg 16HBE14o− lysate
How it was run: as §3

Substance: GFP-YAP65/−4: GFP fused with YAP65 lacking the last four amino acids
c-Yes distribution in cells stably overexpressing the chimera (c-Yes): a significant amount of c-Yes was redistributed to the lateral cell borders

affinity for EBP50 (GST-EBP50 [4]): appear to bind EBP50 with high affinity | association with GST-PDZ1 (GST-PDZ1 (PDZ1 of EBP50)): not with GST or GST-PDZ1 | association with GST (GST [5]): not with GST or GST-PDZ1
Substance: YAP65: Yes-associated protein 65; full-length human, in vitro translated, or endogenous
association with GST from lysate (GST [1]): not to GST beads | association with GST-EBP50 from lysate (GST-EBP50 [2]): bound to the GST-EBP50 beads | localization of endogenous protein [3]: preferentially accumulated at the apical membrane | association with GST-PDZ2 (GST-PDZ2 (PDZ2 of EBP50); 10 μg, radiolabeled full-length YAP65, 1 M NaCl washes): associated with GST-EBP50 and GST-PDZ2 of EBP50 | binding to SH3 domain of c-Src and c-Yes [6]: bind the SH3 domain of c-Src and c-Yes, although the affinity for c-Yes was greater

binding to GST-EBP50 in blot overlay (GST-EBP50 [7]): bound GST-EBP50 | preferential binding to PDZ2 versus PDZ1 (GST-PDZ2 (PDZ2 of EBP50); GST fusion proteins of PDZ1 and PDZ2, pull-down (Fig. 5 C), discussion statement): preferential binding of YAP65 to PDZ2
Substance: YAPwt: the COOH-terminal 10 amino acids of YAP65 (Biotin-SGSGLDKESFLTWL)

Substance: c-Yes: nonreceptor tyrosine kinase of the Src family
association with GST-PDZ1 from lysate (GST-PDZ1): no c-Yes was found to associate with GST or with GST-PDZ1 | association with GST from lysate (GST [1]): no c-Yes was found to associate with GST or with GST-PDZ1 | association with GST-PDZ2 from lysate (GST-PDZ2): easily visualized in the bound fraction of GST-EBP50 and GST-PDZ2 affinity resins | association with GST-EBP50 from lysate (GST-EBP50 [2]): easily visualized in the bound fraction of GST-EBP50 and GST-PDZ2 affinity resins
